From PubChem
ABHD4 inh = inhibits mouse alpha/beta hydrolase domain 4 | Q8VD66 | purified mABHD4, FP-Rh probe fluorescence polarization | inhibition, % at 8.92 µM | 370,000 compounds, 0.54% hits | AID 720543;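 active means inhibition exceeding the mean over every tested compound plus 3 SD, cut at about 30% in these data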;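 further: 0% = plate median of compound wells and 100% = S159A mutant with DMSO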
Target sequence (Q8VD66 whole entry, looked up, the tested form may be a part): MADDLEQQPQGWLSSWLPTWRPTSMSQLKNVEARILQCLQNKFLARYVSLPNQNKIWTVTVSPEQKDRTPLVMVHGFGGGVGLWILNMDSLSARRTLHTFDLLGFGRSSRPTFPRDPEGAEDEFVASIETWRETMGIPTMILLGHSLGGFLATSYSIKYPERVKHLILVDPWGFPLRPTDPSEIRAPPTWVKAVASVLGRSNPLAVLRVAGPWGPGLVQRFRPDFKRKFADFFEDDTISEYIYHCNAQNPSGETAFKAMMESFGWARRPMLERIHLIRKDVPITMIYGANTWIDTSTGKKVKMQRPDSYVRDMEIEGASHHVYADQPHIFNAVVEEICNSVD
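Test system: mABHD4 protein | Buffer or medium: HEPES pH 7.0 buffer, 150 mM NaCl, 0.01% Pluronic F-127 | Probe or stimulus: FP-Rh fluorescent activity-based probe, added after compound pre-incubation | Timing: Pre-incubation 45 min, probe exposure 60 min, at 25 °C | Technique: Fluorescence polarization, excitation 525 nm, emission 598 nm, BODIPY TMR filters | Repeats: Single well per compound (singlicate)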
PRMT1 inh = blocks human protein arginine methyltransferase 1; 370,000 compounds, 1.3% hits; recombinant PRMT1, activity-based probe fluorescence polarization; Q99873; inhibition, % at 2.79 µM;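 active means inhibition above about 21% made by adding two undisclosed values, limit read from the data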
Target sequence (Q99873 whole entry, looked up): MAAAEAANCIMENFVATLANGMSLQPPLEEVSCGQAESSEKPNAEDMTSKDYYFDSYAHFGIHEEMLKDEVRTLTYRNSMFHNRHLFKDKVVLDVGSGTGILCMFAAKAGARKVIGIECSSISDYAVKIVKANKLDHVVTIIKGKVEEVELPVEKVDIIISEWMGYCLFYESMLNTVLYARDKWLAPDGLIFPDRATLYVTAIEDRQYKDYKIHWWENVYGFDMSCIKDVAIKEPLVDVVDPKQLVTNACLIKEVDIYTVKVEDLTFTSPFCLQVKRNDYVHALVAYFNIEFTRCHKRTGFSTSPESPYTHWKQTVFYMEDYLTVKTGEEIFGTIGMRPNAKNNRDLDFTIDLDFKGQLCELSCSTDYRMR
HTRA1 inh = blocks human HTRA1 serine peptidase | recombinant HTRA1, FP-rhodamine activity-based probe, fluorescence polarization | inhibition, % at 5.96 µM | 340,000 compounds, 0.5% hits; in the data active means inhibition above about 36%;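 further: 0% = enzyme with DMSO and 100% = wells lacking enzyme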
rCAG binder = r(CAG) repeat RNA binding. TO-PRO-1 dye displacement fluorescence. inhibition, % at 3 µM. 370,000 compounds, 1.3% hits. AID 651821;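 active means inhibition above the plate cutoff, the mean of all test compounds on that plate plus 3 SD, cut at about 35% in these data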;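 further: 0% = DMSO alone and 100% = 100 µM mitoxantrone as full dye displacement; higher means more dye released from RNA so lower well fluorescence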
SIAE inh = inhibitors of human sialic acid acetylesterase SIAE; AID 1053197; inhibition, % at 9.66 µM; SIAE FP-Rh probe binding, fluorescence polarization; 370,000 compounds, 0.69% hits; Q9HAT2;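 active means inhibition above a cutoff: mean of compounds within the control limits plus 3 SD of those, cut at about 17% in these data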;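 further: 0% = plate median of compound wells and 100% = probe without SIAE protein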
PRMT1 confirm = PRMT1 (human) inhibition, FP confirmation; 3,300 compounds, 42% hits; recombinant His-PRMT1, activity-based probe fluorescence polarization; shares compounds with PRMT1 inh; inhibition, % at 2.79 µM; AID 687036;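 active means mean inhibition across replicates above the hit cutoff derived for the earlier primary screen, cut at about 22% in these data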
* marks the source's active call; other numbers are inactive results. Rows were chosen to be rich in hits. Some 3.3% of all compounds tested hit in one or more screens of this group.

How did COc1ccc(OCC(=O)Nn2c(-c3ccc(OC)cc3)nc3ccccc3c2=O)cc1 do in these assays?
ABHD4 inh: -3.9; PRMT1 inh: 0.7; HTRA1 inh: -3.4; rCAG binder: 1.2; SIAE inh: -8.7

What do the screens show for `O=C(NC(Cc1ccccc1)C(=O)O)/C(=C/c1ccco1)NC(=O)c1cccc(Br)c1` (stereo not drawn)?
ABHD4 inh: 12.3; PRMT1 inh: 24.9*; HTRA1 inh: -3.0; rCAG binder: 31.4; SIAE inh: -2.4; PRMT1 confirm: 6.8

Results for COc1ccc(C(=O)NCC(c2ccco2)N2CCc3ccccc32)c(OC)c1 (stereo not drawn) ?
ABHD4 inh: 3.5; PRMT1 inh: -2.8; HTRA1 inh: -8.1; rCAG binder: 0.0; SIAE inh: 8.9

What do the screens show for `CN(C(=O)c1ccccc1OCC(=O)Nc1ccc(Br)cc1)c1ccccc1`?
ABHD4 inh: -11.2; PRMT1 inh: 1.2; rCAG binder: 0.8; SIAE inh: -15.3

What do the screens show for `O=C(N[C@H](Cc1ccccc1)C(=O)NCCCc1ccccc1)[C@H]1O[C@@H](n2ccc(=O)[nH]c2=O)[C@H](O)[C@@H]1O`?
ABHD4 inh: -1.6; PRMT1 inh: -0.7; rCAG binder: -0.3; SIAE inh: 2.5

Results for O=[N+]([O-])c1ccc(NC2CCN(Cc3ccccc3)CC2)c([N+](=O)[O-])c1 ?
ABHD4 inh: 3.9; PRMT1 inh: -5.0; HTRA1 inh: 4.4; rCAG binder: -1.9; SIAE inh: 1.3

What do the screens show for `Cc1ccc(C(=O)CSc2cnc3ccccc3n2)cc1C`?
ABHD4 inh: -7.7; PRMT1 inh: -0.8; HTRA1 inh: -30.4; rCAG binder: 2.6; SIAE inh: -7.6

Results for Cc1ccc(SC2=C(N(C)C)C(=O)c3ccccc3C2=O)cc1 ?
ABHD4 inh: 28.4; PRMT1 inh: 52.4*; HTRA1 inh: 22.7; rCAG binder: 5.9; SIAE inh: -1.4; PRMT1 confirm: 49.2*

What do the screens show for `COc1cc(N=c2ssnc2Cl)c(OC)cc1Cl`?
ABHD4 inh: 10.9; PRMT1 inh: 93.7*; HTRA1 inh: 6.1; rCAG binder: 5.8; SIAE inh: 15.8; PRMT1 confirm: 91.4*

What do the screens show for `OC(c1ccc(F)cc1)C(CN1CCOCC1)c1ccccc1` (stereo not drawn)?
ABHD4 inh: 0.2; PRMT1 inh: 1.4; HTRA1 inh: -0.7; rCAG binder: 3.2; SIAE inh: -0.9

How did O=C(NCCc1ccccc1)OCc1cn(Cc2ccc(C(F)(F)F)cc2)nn1 do in these assays?
ABHD4 inh: 5.3; PRMT1 inh: 1.9; rCAG binder: -2.3; SIAE inh: -1.1

How did CC(C)(C)Cc1nnc(NS(=O)(=O)c2ccc(F)cc2)s1 do in these assays?
ABHD4 inh: -4.8; PRMT1 inh: -0.4; HTRA1 inh: -0.3; rCAG binder: 18.3; SIAE inh: -1.4

What do the screens show for `COC(=O)c1ccc2nc(-c3ccco3)c(Cc3ccccc3OC)n2c1`?
ABHD4 inh: -9.5; PRMT1 inh: 44.2*; rCAG binder: 22.1; SIAE inh: 0.1; PRMT1 confirm: 28.3*

How did CC(=O)N(c1ccc2oc(=O)sc2c1)S(=O)(=O)c1ccc(C(=O)O)cc1 do in these assays?
ABHD4 inh: 19.8; PRMT1 inh: 91.4*; HTRA1 inh: 7.5; rCAG binder: 27.7; SIAE inh: -13.3; PRMT1 confirm: 79.6*

What do the screens show for `O=C(Nc1ccc(F)c(Cl)c1)c1cc(C2CCCN(S(=O)(=O)c3cccc4cccnc34)C2)on1` (stereo not drawn)?
ABHD4 inh: -51.6; PRMT1 inh: -4.0; rCAG binder: 6.4; SIAE inh: -34.5

How did O=C1CC(N2CCCCC2)C(=O)N1c1ccccc1 (stereo not drawn) do in these assays?
ABHD4 inh: 10.3; PRMT1 inh: 81.0*; HTRA1 inh: 4.0; rCAG binder: 2.8; SIAE inh: -1.2; PRMT1 confirm: 12.7

How did O=C1NCCCCC1NC1CC(=O)N(c2ccccc2)C1=O (stereo not drawn) do in these assays?
ABHD4 inh: 3.2; PRMT1 inh: 34.4*; HTRA1 inh: -1.6; rCAG binder: 4.0; SIAE inh: -1.2; PRMT1 confirm: 7.3

What do the screens show for `Cc1sc2c3ccsc3ccc2[n+]1C`?
ABHD4 inh: 6.1; PRMT1 inh: 67.0*; HTRA1 inh: -3.1; rCAG binder: -5.5; SIAE inh: -2.0; PRMT1 confirm: 58.6*

Results for COC(=O)C1CN(CC(C)C)CCS(=O)(=O)N1Cc1cccc(Cl)c1 (stereo not drawn) ?
ABHD4 inh: 1.1; PRMT1 inh: -5.0; rCAG binder: -0.5; SIAE inh: 0.5

How did COc1ccc(OC2(C)CCN(Cc3ccccc3OC(F)F)C2)cc1 (stereo not drawn) do in these assays?
ABHD4 inh: 4.5; PRMT1 inh: -1.6; rCAG binder: -2.8; SIAE inh: 1.8

Results for CCCCS(=O)(=O)N1CCCc2nc(-c3ccc(OC)cc3)ccc21 ?
ABHD4 inh: -7.9; PRMT1 inh: -4.9; rCAG binder: 1.8; SIAE inh: 3.6

How did O=C1CSC(=S)N1N=Cc1ccccc1O do in these assays?
ABHD4 inh: 14.8; PRMT1 inh: 53.1*; HTRA1 inh: 8.2; rCAG binder: 14.7; SIAE inh: 4.0; PRMT1 confirm: 73.6*

How did COc1cc(O)c(C=NN2C(=O)CSC2=S)c(OC)c1 do in these assays?
ABHD4 inh: 26.8; PRMT1 inh: 26.6*; HTRA1 inh: 2.6; rCAG binder: 11.6; SIAE inh: 1.6; PRMT1 confirm: 32.4*

What do the screens show for `Cc1ccc(C)n1C(CC(=O)O)c1ccc(C#N)cc1` (stereo not drawn)?
ABHD4 inh: 27.7; PRMT1 inh: 27.0*; rCAG binder: 32.5; SIAE inh: -2.2; PRMT1 confirm: -0.2

What do the screens show for `CCN(CC)C(=O)CSc1nc2c(sc(=S)n2-c2ccccc2)c(=O)n1Cc1ccco1`?
ABHD4 inh: 5.0; PRMT1 inh: 24.9*; HTRA1 inh: -23.9; rCAG binder: 1.6; SIAE inh: -2.1; PRMT1 confirm: 20.9

Results for O=C(CSC1=Nc2ccccc2C2CC=NN12)Nc1ccc2c(c1)OCO2 (stereo not drawn) ?
ABHD4 inh: -3.7; PRMT1 inh: 40.9*; HTRA1 inh: -1.8; rCAG binder: 1.7; SIAE inh: 2.5; PRMT1 confirm: 27.6*

What do the screens show for `Cc1ccccc1C(=O)N1CCC(C(=O)N2CCN(c3ncccn3)CC2)CC1`?
ABHD4 inh: -3.9; PRMT1 inh: -2.7; HTRA1 inh: 7.7; rCAG binder: -5.6; SIAE inh: 13.7

Results for CCN1C[C@@H]2[C@@H]3C(=O)N(Cc4ccccc4)C(=O)[C@@H]3[C@](CC)(C(=O)OC)N2C1=NCc1ccccc1 ?
ABHD4 inh: 15.3; PRMT1 inh: 31.7*; HTRA1 inh: -2.4; rCAG binder: -0.6; SIAE inh: 9.7; PRMT1 confirm: 5.8

Results for O=C(O)c1ccc(Cl)c(S(=O)(=O)Nc2ccc(S(=O)(=O)Nc3cccc(Cl)c3)cc2)c1 ?
ABHD4 inh: -21.7; PRMT1 inh: -0.1; HTRA1 inh: -26.8; rCAG binder: 30.6; SIAE inh: -38.6

How did CC(C)(C)OC(=O)NCCCCCc1nnc(SCc2ccccc2)o1 do in these assays?
ABHD4 inh: 3.6; PRMT1 inh: 81.3*; HTRA1 inh: 1.8; rCAG binder: -11.4; SIAE inh: 5.6; PRMT1 confirm: 0.3

What do the screens show for `CCCCCCC(=O)N(O)C1CC(=O)N(c2ccc(F)cc2)C1=O` (stereo not drawn)?
ABHD4 inh: 2.1; PRMT1 inh: 70.0*; HTRA1 inh: -9.6; rCAG binder: 11.1; SIAE inh: -5.0; PRMT1 confirm: 96.9*
